Columns and labels:
MS2 coat protein [1] = assay: apparent Kd, MS2 coat protein; higher = weaker binding; RNA-MaP array; theophylline 2 mM where present; details: designed as: OFF switch for theophylline
How it was run: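 Green signal was scaled to red-channel RNA signal and control-cluster median Fmax, and the apparent Kd was taken as the median of filtered per-cluster binding-curve fits. The binding series used SNAP-549-labelled MS2 coat protein from 0.7 or 1.5 nM, doubling to 3 µM, on designs transcribed by stalled E. coli RNA polymerase on Illumina sequencing-chip clusters. Each series ran without and then with constant ligand in 100 mM Tris-HCl pH 7.5, 80 mM KCl, 4 mM MgCl2, BSA, DTT, yeast tRNA and Tween-20.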

MS2 coat protein [2] = assay: apparent Kd, MS2 coat protein; higher = weaker binding; RNA-MaP array
How it was run: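 Apparent Kd values come from the median of binding-curve fits to single clusters. To obtain them, designed RNAs transcribed on an Illumina sequencing chip from sequenced DNA templates were incubated at room temperature with fluorescently labeled MS2 coat protein at 1.5 nM to 3 μM, with or without input ligand, for 0.8–1.5 h at the lowest and 10–20 min at the highest concentrations. Designs measured on fewer than 10 clusters were excluded.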

[3] = designed as: ON switch for flavin mononucleotide, no ligand
[4] = ligand present: flavin mononucleotide, designed as: ON switch for flavin mononucleotide
[5] = designed as: OFF switch for flavin mononucleotide, no ligand
[6] = ligand present: flavin mononucleotide, designed as: OFF switch for flavin mononucleotide

“AAAACACAUGAGGAUCACCCAUGUCGUGAUACCAGUCAACAUGAGGACCCUUGGCAGCAUAAAAUGGGUAACAUGAGGAUCACCC” was tested, and the “apparent Kd” value (MS2 coat protein [1]; no ligand) was 85.1 nM and the “apparent Kd” value (MS2 coat protein [1]; ligand present: theophylline) was 133 nM.

“GCUUCACAUGAGGAUCACCCAUGUCCGGAUACCAGCUCUCCAGACAGCCCUUGGCAGCCGAGCGCCCGAUUAUAUACCCUAGGAG” was tested, and the “apparent Kd” value (MS2 coat protein [2]; designed as: ON switch for theophylline, no ligand) was 22 nM and the “apparent Kd” value (MS2 coat protein [2]; ligand present: theophylline, designed as: ON switch for theophylline) was 29.9 nM.

With “GGCGAGACCCAGAAGGUUCGUCCGGAUCCGCGAUAAUACAUGAGGAUCACCCAUGUAAGACCGGGAAAGGAUAUGGGAACAGCG” the “apparent Kd” value (MS2 coat protein [2]; [3]) was 6.54 nM and the “apparent Kd” value (MS2 coat protein [2]; [4]) was 6.02 nM.

“GGGCGUGGAGUAGGAUAUCCUGUAUACAUGAGGAUCACCCAUGUACAUAUCUAGUAUUACCGUUUGGAGAAGGACUGUUGGGCU” was tested, and the “apparent Kd” value (MS2 coat protein [2]; [3]) was 11.5 nM and the “apparent Kd” value (MS2 coat protein [2]; [4]) was 9.71 nM.

“GGUCCCGUAGGAUAUUGCUCAUUGUACAUGAGGAUCACCCAUGUGACUACACUGCACUGGCAAGAAGGACGUUGAU” was tested, and the “apparent Kd” value (MS2 coat protein [2]; [5]) was 83.2 nM and the “apparent Kd” value (MS2 coat protein [2]; [6]) was 50.2 nM.

“GGUGCACAUGAGGAUCACCCAUGUGAGGAUAUGUGAAACGAGCUGAAUGCCAACCAAAACAGAAGGCACAAUGG” was tested, and the “apparent Kd” value (MS2 coat protein [2]; [5]) was 18.3 nM and the “apparent Kd” value (MS2 coat protein [2]; [6]) was 19 nM.

“GUAAGCAAGCAAGGAUAUGAUAUAAAUUCGAUAUCAGAAGGUGCCUUUCCUAGUCGAAUACAUGAGGAUCACCCAUGUCAGCAA” was tested, and the “apparent Kd” value (MS2 coat protein [2]; [3]) was 25.6 nM and the “apparent Kd” value (MS2 coat protein [2]; [4]) was 18 nM.

For “GUACCUCCCAAAGGAUAUGGACCGCAGACAUGAGGAUCACCCAUGUAGGACGCACUGUUUGCGCGCCAGAAGGUUGUUAAUCGC”, the “apparent Kd” value (MS2 coat protein [2]; [5]) was 98.5 nM and the “apparent Kd” value (MS2 coat protein [2]; [6]) was 73.2 nM.

“GUAUGGAUAUUCUCACGCUACAUGAGGAUCACCCAUGUUCUAAGAAGGCGGCGAGGUAGAGCAUCCGAGGAUAUUAGAACUCAG” was tested, and the “apparent Kd” value (MS2 coat protein [2]; [5]) was 21.1 nM and the “apparent Kd” value (MS2 coat protein [2]; [6]) was 76 nM.

With “GUCUCACAGAUAGGAUAUGGUUUUCACAUGAGGAUCACCCAUGUAAAUCCUAAAGUAAGUGGAGGCCAGAAGGAUCCGGUACAG” the “apparent Kd” value (MS2 coat protein [2]; [5]) was 32.2 nM and the “apparent Kd” value (MS2 coat protein [2]; [6]) was 35.1 nM.

For “GUGAGACAUGAGGAUCACCCAUGUAAGGAUAUUGCCUCGACCAUAUAAACAUAUCGGACAAGAAGGUACAGGAG”, the “apparent Kd” value (MS2 coat protein [2]; [5]) was 37.8 nM and the “apparent Kd” value (MS2 coat protein [2]; [6]) was 29.1 nM.

For “GUGGGCCGGGUAGGAUAUCGACAUGAGGAUCACCCAUGUGUGAGUUGAUGAACUCACGGAUAGCCCGAGAAGGACCUCAGGGCU”, the “apparent Kd” value (MS2 coat protein [2]; [3]) was 17.9 nM and the “apparent Kd” value (MS2 coat protein [2]; [4]) was 16.2 nM.

“GUGUACAUGAGGAUCACCCAUGUGAGAGCCACAUAGGGCCAGAAGGAUAUCUAUACUACCGCGUCAGAGAAGGUCUGUUGAUUU” was tested, and the “apparent Kd” value (MS2 coat protein [2]; [3]) was 33.2 nM and the “apparent Kd” value (MS2 coat protein [2]; [4]) was 24.9 nM.

With “UAAGAUUCUGUAGGAUAUCAAAUACAUGAGGAUCACCCAUGUAACCUGAUUUCUGAUCCUCAGUGUGAGAAGGACAAUUAAGCC” the “apparent Kd” value (MS2 coat protein [2]; [5]) was 22.1 nM and the “apparent Kd” value (MS2 coat protein [2]; [6]) was 21.2 nM.

In the case of “UACAUGAGGAUCACCCAUGUUAACGCUUAGAUGCAUCGACGUGAGGAUAUCGGGUUAAACCAGCACGAGAAGGCACAUCCAGAU”, the “apparent Kd” value (MS2 coat protein [2]; [3]) is reported as 34.5 nM and the “apparent Kd” value (MS2 coat protein [2]; [4]) is reported as 20.2 nM.

With “UACGUAUUAGGAGGAUAUGGCCCUCAUCUUUGACAUGAGGAUCACCCAUGUGGACAUUACGCCACCCAGAAGGCCUUGCUCGGA” the “apparent Kd” value (MS2 coat protein [2]; [5]) was 468 nM and the “apparent Kd” value (MS2 coat protein [2]; [6]) was 344 nM.

“UACGUGGAUGCGGCCGCCACUGCUCUGAGCGAGUUGCUCUAUGGACAUGAGGAUCACCCAUGUCACAGGACCGGGCACGCUUUAA” was tested, and the “apparent Kd” value (MS2 coat protein [2]; designed as: ON switch for tryptophan, no ligand) was 10.4 nM and the “apparent Kd” value (MS2 coat protein [2]; ligand present: tryptophan, designed as: ON switch for tryptophan) was 9.67 nM.

“UACUGCAAACAGAAGGUUGGAAGUCGGUUCUCCAAAGGAUAUGUACAUGAGGAUCACCCAUGUGCGCAAAUCGCACAGAGGAGG” was tested, and the “apparent Kd” value (MS2 coat protein [2]; [5]) was 14.6 nM and the “apparent Kd” value (MS2 coat protein [2]; [6]) was 36.9 nM.

With “UAGACGCACAAACAUGAGGAUCACCCAUGUGUACAGACGCUGCAGGAUAUCCUCUGAAGUUAGUAGGAGAAGGGCAAACAACCU” the “apparent Kd” value (MS2 coat protein [2]; [3]) was 44.5 nM and the “apparent Kd” value (MS2 coat protein [2]; [4]) was 27.3 nM.

In the case of “UAGAGGACGGGAGGAUAUUCAGGUACAUCAGCCGAAGGCACACAUGAGGAUCACCCAUGUGGGUCGAAGAAGGCCCAGUUGACG”, the “apparent Kd” value (MS2 coat protein [2]; [3]) is reported as 5.37 nM and the “apparent Kd” value (MS2 coat protein [2]; [4]) is reported as 4.67 nM.

In the case of “UAGCAAUGCGAAGGAUAUGUCGCCCUCCCAAGGACAGAAGGUCGGAACUGUUUACAUGAGGAUCACCCAUGUGGUAAUUAACAA”, the “apparent Kd” value (MS2 coat protein [2]; [3]) is reported as 21.8 nM and the “apparent Kd” value (MS2 coat protein [2]; [4]) is reported as 15.6 nM.

With “UAGGAACAUGAGGAUCACCCAUGUUAGGAUAUCGAGGUAUGGAUUAUCAUGCUGUAAGCGAGAAGGAACGUGUG” the “apparent Kd” value (MS2 coat protein [2]; [5]) was 30.8 nM and the “apparent Kd” value (MS2 coat protein [2]; [6]) was 29.6 nM.

“UAUUGAAUCCUCCCGACAUGAGGAUCACCCAUGUUACCUGCGCAGGAUAUCGUAUGUAUACCCGGCGAGAAGGGCGCUAGCGAG” was tested, and the “apparent Kd” value (MS2 coat protein [2]; [5]) was 213 nM and the “apparent Kd” value (MS2 coat protein [2]; [6]) was 160 nM.

With “UAUUUAUCUAUUGUGACAAACAUGAGGAUCACCCAUGUAUACAGAAGGCAUUACCGAAUCUCGGAUGAGGAUAUGUUAUGGAGU” the “apparent Kd” value (MS2 coat protein [2]; [5]) was 14 nM and the “apparent Kd” value (MS2 coat protein [2]; [6]) was 33.9 nM.

In the case of “UCAAUAUGUCGUUGACAUGAGGAUCACCCAUGUACUAACUAGCAGGAUAUCGUGAUUAACCCUACCGAGAAGGGCUGUUGUAUU”, the “apparent Kd” value (MS2 coat protein [2]; [3]) is reported as 40.7 nM and the “apparent Kd” value (MS2 coat protein [2]; [4]) is reported as 34.9 nM.
